Measured values: the M2OR odorant receptor database

Assays:
Or1m1 (Mus musculus) = target: T1, Or1m1 (Mus musculus) (UniProt Q8VFM9); details: stereoisomer not certain
T1 sequence (whole entry): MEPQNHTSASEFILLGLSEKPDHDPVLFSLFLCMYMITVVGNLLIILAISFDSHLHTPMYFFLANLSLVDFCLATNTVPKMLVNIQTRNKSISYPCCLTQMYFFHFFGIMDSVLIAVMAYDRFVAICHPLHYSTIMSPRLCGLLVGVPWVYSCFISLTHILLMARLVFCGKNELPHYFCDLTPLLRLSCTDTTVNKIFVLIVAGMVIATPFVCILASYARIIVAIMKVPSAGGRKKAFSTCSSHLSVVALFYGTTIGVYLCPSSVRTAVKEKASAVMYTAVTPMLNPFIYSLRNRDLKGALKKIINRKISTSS
Summary of the method: (§1)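 Each receptor–molecule pair is labelled responsive or non-responsive (inactive) according to whether the original authors judged the measured signal statistically different from baseline. The data were taken from the main text and supplementary material of published papers and checked for typos and inconsistencies. Assay methods differed by source, with transient luciferase assays in mammalian cell lines being common.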

Or5ar1 (Mus musculus) = target: T2, Or5ar1 (Mus musculus) (UniProt Q8VGS3); details: stereoisomer not certain
T2 sequence (whole entry): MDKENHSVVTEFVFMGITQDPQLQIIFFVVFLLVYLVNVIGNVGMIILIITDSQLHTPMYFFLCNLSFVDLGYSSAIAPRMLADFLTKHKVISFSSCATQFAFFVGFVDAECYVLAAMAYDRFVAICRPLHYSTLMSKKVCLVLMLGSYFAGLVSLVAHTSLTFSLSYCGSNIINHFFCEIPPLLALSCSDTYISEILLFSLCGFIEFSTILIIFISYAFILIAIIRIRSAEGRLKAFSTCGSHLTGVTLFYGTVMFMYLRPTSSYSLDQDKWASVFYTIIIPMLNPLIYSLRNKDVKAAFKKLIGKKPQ
Summary of the method: as §1
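Further: active if original authors judged signal statistically different from baseline.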

Compound	odorant receptor agonist call (Or1m1 (Mus musculus))	odorant receptor agonist call (Or5ar1 (Mus musculus))
CC=Cc1ccc(OC)cc1	inactive	inactive
CC(=O)C=CC1=C(C)CCCC1(C)C	inactive	inactive
CCC(C)O (centres undefined)	inactive	inactive
CCCCCCCCC=CC=O	inactive	inactive
Cc1occc1SSc1ccoc1C	inactive	inactive
CCc1ccccc1O	inactive	inactive
CC1CCC(C(C)C)C(=O)C1 (centres undefined)	inactive	inactive
C=C1C2CCC(C2)C1(C)C (centres undefined)	inactive	inactive
O=C(OCc1ccccc1)c1ccccc1O	inactive	inactive
OCC=Cc1ccccc1	inactive	inactive
CCCCCC(=Cc1ccccc1)C(OC)OC	inactive	active
CCOC(=O)C(C)CC (centres undefined)	inactive	inactive
CCc1occc(=O)c1O	inactive	inactive
CNc1ccccc1C(=O)OC	inactive	inactive
CCOC(=O)CC(C)C	inactive	inactive
CCCCCCC(=O)OCCCC	inactive	inactive
CCCCCCCOC(=O)C(C)C	inactive	inactive
O=C(O)C1CCC1	inactive	inactive
C=CC(=C)CCC=C(C)C	inactive	inactive
C=C(CC)CCCC(C)(C)O	inactive	inactive
CCCCCCC(C=O)=Cc1ccccc1	inactive	inactive
C=C(C)C1CC=C(C)CC1 (centres undefined)	inactive	inactive
CC=C(C)C=O	inactive	inactive
O=C(O)CCCCCBr	inactive	inactive
Cc1ccc(C(C)C)cc1	inactive	inactive
COc1nccnc1C	inactive	inactive
CCCC=O	inactive	inactive
